Measurements published in ChEMBL document CHEMBL2034874, “5-acetyl-2-arylbenzimidazoles as antiviral agents. Part 4” (Eur J Med Chem, 2012).

Tests used:
[1] = tested on: Vesicular stomatitis Indiana virus; assay: Antiviral activity against Vesicular stomatitis virus indiana ATCC VR-1540 infected in african green monkey Vero-76 cells assessed as reduction in viral plaque after 2 days by crystal violet staining; assay type: functional, organism-based; conditions: ATCC VR-1540, Vero 76, 48 h
[2] = Antiviral activity against BVDV1 NADL ATCC VR-534 infected in MDBK cells assessed as inhibition of virus-induced cytopathogenicity after 3 to 4 days by MTT assay; assay type: functional, cell-based, Bovine viral diarrhea virus 1-NADL; conditions: Bovine viral diarrhea virus isolates and strains, ATCC VR-534, MDBK
How it was run: (§1)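 BHK (5×10^4/well) or MDBK (3×10^4/well) cells grown to confluent monolayers overnight, infected at m.o.i. 0.01 in maintenance MEM-Earl with 0.5% inactivated FBS. Serially diluted compounds added after 1 h. Viability read by MTT after 3–4 days at 37 °C. Values are expressed as % of untreated controls, and EC50 is derived by linear regression. Duplicate samples.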

[3] = Antiviral activity against Human respiratory syncytial virus A2 ATCC VR-1540 infected in african green monkey Vero-76 cells assessed as reduction in viral plaque after 5 days by crystal violet staining; assay type: functional, cell-based; conditions: ATCC VR-1540, Vero 76, 120 h
How it was run: (§2)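 Vero-76 monolayers (2×10^5 cells/well) infected for 2 h at 50–100 PFU/well. Unadsorbed virus removed. D-MEM with 1% inactivated FBS, 0.75% methylcellulose and serial compound dilutions added. Incubation at 37 °C for 3 days (CVB-5, HSV-1) or 5 days (RSV). Fixed and stained with 50% ethanol/0.8% crystal violet, then plaques counted. EC50 by linear regression versus untreated controls.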

[4] = tested on: Poliovirus 1; assay: Antiviral activity against Polio virus type 1 strain sabin ATCC VR-1562 infected in african green monkey Vero-76 cells assessed as reduction in viral plaque after 2 days by crystal violet staining; assay type: functional, cell-based, Human poliovirus 1 strain Sabin; conditions: Enterovirus C, ATCC VR-1562, Vero 76, 48 h
[5] = tested on: Hepatitis C virus; assay: Antiviral activity against Hepatitis C virus genotype 1b infected in human GS4.1 cells assessed as inhibition of viral replication after 72 hrs by ELISA; assay type: functional, organism-based, Hepacivirus hominis
How it was run: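 Huh-7 cells carrying the genotype 1b replicon (GS4.1) seeded at 7.5×10^3/well with two-fold serial dilutions, top 75 µM, for 72 h at 37 °C. Cells fixed in acetone–methanol. NS4A quantified by ELISA with anti-NS4A antibody A-236, peroxidase conjugate and o-phenylenediamine, read at 492 nm. EC50 from four-parameter sigmoidal fit. Replicon-free Huh-7 served as negative control.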

[6] = tested on: Human immunodeficiency virus 1; assay: Antiviral activity against HIV1 3B infected in human MT4 cells assessed as inhibition of virus-induced cytopathogenicity after 4 days by MTT assay; assay type: functional, organism-based; conditions: Human immunodeficiency virus 1, 3B, MT4, 96 h
How it was run: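 MT-4 cells (1×10^4/well) in RPMI with serial compound dilutions, infected with HIV-1 IIIB at 100 CCID50 (m.o.i. 0.01). Viability measured by MTT after 4 days at 37 °C. EC50 for 50% protection from cytopathogenicity obtained by linear regression against untreated controls.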

[7] = Cytotoxicity against human MT4 cells after 96 hrs by MTT assay; assay type: cell-based
How it was run: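 Exponentially growing MT-4 cells seeded at 1×10^5 cells/mL in RPMI-1640 with 10% FBS and incubated with serial compound dilutions at 37 °C and 5% CO2. Viability measured by MTT after 96 h. CC50 by linear regression against untreated controls.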

[8] = Cytotoxicity against human GS4.1 cells assessed as decrease in cell viability by Cell Titer glo assay; assay type: cell-based
[9] = Cytotoxicity against MDBK cells after 48 to 96 hrs by MTT assay; assay type: cell-based, Bos taurus; conditions: cattle
How it was run: (§3)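 Mock-infected MDBK (6×10^5 cells/mL, MEM-E with 10% horse serum) or BHK (1×10^6 cells/mL, MEM-E with 10% FBS) cells incubated with serial compound dilutions at 37 °C and 5% CO2. Viability measured by MTT after 48–96 h. CC50 by linear regression against untreated controls.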

[10] = Cytotoxicity against BHK21 cells by MTT assay; assay type: cell-based, Mesocricetus auratus; conditions: hamster, BHK-21 cells; how it was run: as §3
[11] = tested on: Coxsackievirus B5; assay: Antiviral activity against Coxsackie virus type B5 Ohio-1 ATCC VR-29 infected in african green monkey Vero-76 cells assessed as reduction in viral plaque after 3 days by crystal violet staining; assay type: functional, organism-based; conditions: Enterovirus B, Ohio-1 ATCC VR-29, Vero 76, 72 h; how it was run: as §2
[12] = tested on: Human alphaherpesvirus 1; assay: Antiviral activity against Herpes simplex virus type 1 KOS ATCC VR-1493 infected in african green monkey Vero-76 cells assessed as reduction in viral plaque after 3 days by crystal violet staining; assay type: functional, organism-based; conditions: Human alphaherpesvirus 1, KOS ATCC VR1493, Vero 76, 72 h; how it was run: as §2
[13] = tested on: Yellow fever virus; assay: Antiviral activity against Yellow fever virus 17D infected in BHK21 cells assessed as inhibition of virus-induced cytopathogenicity after 3 to 4 days by MTT assay; assay type: functional, cell-based; conditions: BHK-21
[14] = tested on: Mammalian orthoreovirus 1; assay: Antiviral activity against Reovirus 1 3651 ATCC VR-214 infected in BHK21 cells assessed as inhibition of virus-induced cytopathogenicity after 3 to 4 days by MTT assay; assay type: functional, organism-based; conditions: Mammalian orthoreovirus 1, 3651 ATCC VR-214, BHK-21; how it was run: as §1
[15] = Cytotoxicity against african green monkey Vero 76 cells after 48 to 96 hrs by MTT assay; assay type: cell-based; conditions: chlorocebus sabaeus
[16] = tested on: Coxsackievirus B2; assay: Antiviral activity against Coxsackie virus type B2; assay type: functional, organism-based; conditions: Enterovirus B
[17] = Inhibition of HCV NS5B polymerase; set-up: species or system Hepacivirus hominis
[18] = tested on: Vaccinia virus; assay: Antiviral activity against Vaccinia virus Elstree-Lister ATCC VR-1549 infected in african green monkey Vero-76 cells assessed as reduction in viral plaque after 3 days by crystal violet staining; assay type: functional, organism-based; conditions: Orthopoxvirus vaccinia, Elstree-Lister ATCC VR-1549, Vero 76, 72 h

Row | SMILES | EC50 [1] [µM] | EC50 [2] [µM] | EC50 [3] [µM] | EC50 [4] [µM] | EC50 [5] [µM] | EC50 [6] [µM] | CC50 at 96 h [7] [µM] | CC50 [8] [µM] | CC50 [9] [µM] | CC50 [10] [µM] | EC50 [11] [µM] | EC50 [12] [µM] | EC50 [13] [µM] | EC50 [14] [µM] | CC50 [15] [µM] | EC50 [16] [µM] | IC50 [17] [µM] | EC50 [18] [µM]
1 | COc1ccc(-c2nc3cc(/C(C)=N/NC(N)=S)ccc3[nH]2)c(OC)c1 | > 100 | 0.8 | > 100 | > 100 | 1.11 | > 72 | 72 | 11.3 | > 100 | 28 | > 100 | > 100 | > 28 | > 28 | > 100 |  |  | 
2 | CC(=O)c1ccc2[nH]c(-c3ccc(-c4ccc([N+](=O)[O-])cc4)cc3)nc2c1 |  |  |  |  |  |  |  |  |  |  |  |  | 0.5 |  |  | 1 |  | 
3 | O=C(O)c1ccc2c(c1)nc(-c1ccccn1)n2C1CCCCC1 |  |  |  |  |  |  |  |  |  |  |  |  |  |  |  |  | 4.3 | 
4 | COc1ccc(-c2nc3cc(C(C)=O)ccc3n2C2CCCCC2)c(OC)c1 | > 70 | > 21 | > 70 | > 70 |  | > 21 | 21 |  | 21 | 8.5 | > 70 | > 70 | > 8.5 | > 85 | 70 |  |  | > 70
5 | C/C(=N\NC(N)=S)c1ccc2c(c1)nc(-c1ccccc1)n2C1CCCCC1 | > 20 | 4.5 | > 20 | > 20 |  | 10 | 20 |  | 24 | 38 | > 20 | > 20 | 9 | > 38 | 20 |  |  | > 20
6 | COc1ccc(-c2nc3cc(C(C)=O)ccc3n2C2CCCCC2)cc1 | > 30 | 21 | > 30 | > 30 |  | > 27 | 27 |  | > 100 | > 100 | > 30 | > 30 | 13.4 | > 100 | 30 |  |  | > 30
7 | COc1ccc(-c2nc3cc(C(C)O)ccc3[nH]2)cc1 (centres undefined) | > 100 | > 100 | > 100 | > 100 |  | > 100 | ≥ 100 |  | > 100 | > 100 | > 100 | > 100 | > 100 | > 100 | > 100 |  |  | > 100
8 | CC(=O)c1ccc2c(c1)nc(-c1ccc(C(F)(F)F)cc1)n2C1CCCCC1 | > 35 | 23 | 20 | > 35 |  | > 41 | 41 |  | 52 | 33 | > 35 | > 35 | > 33 | > 33 | 35 |  |  | > 35
9 | C/C(=N\NC(N)=S)c1ccc2c(c1)nc(-c1ccc(C(F)(F)F)cc1)n2C1CCCCC1 | > 100 | > 100 | > 100 | > 100 |  | ≥ 30 | 30 |  | > 100 | > 100 | > 100 | > 100 | > 100 | > 100 | > 100 |  |  | > 100
10 | COc1ccc(-c2nc3cc(C(C)O)ccc3[nH]2)c(OC)c1 (centres undefined) | > 100 | > 100 | > 100 | > 100 |  | > 100 | ≥ 100 |  | > 100 | > 100 | > 100 | > 100 | > 100 | > 100 | > 100 |  |  | > 100
11 | CC(=O)c1ccc2c(c1)nc(-c1ccccc1)n2C1CCCCC1 | > 80 | 60 | 25 | > 80 |  | > 37 | 37 |  | > 100 | 100 | > 80 | > 80 | 13.2 | > 100 | 80 |  |  | > 80
12 | Nc1ccc(/C=C/c2nc3ccccc3[nH]2)cc1 |  |  |  |  |  |  |  |  |  |  |  |  |  |  |  | 7 |  | 
13 | Nc1ccc(/C=C/c2nc3cc(Cl)ccc3[nH]2)cc1 |  |  |  |  |  |  |  |  |  |  |  |  |  |  |  | 7 |  | 
14 | C/C(=N\NC(N)=S)c1ccc2[nH]c(-c3ccoc3)nc2c1 | > 100 | 8 | > 100 | 100 |  | > 86 | 86 |  | > 100 | > 100 | > 100 | > 100 | > 100 | > 100 | 100 |  |  | > 100
15 | O=C(O)c1ccc2c(c1)nc(-c1ccoc1)n2C1CCCCC1 |  |  |  |  |  |  |  |  |  |  |  |  |  |  |  |  | 1.6 | 
16 | COc1ccc(-c2nc3cc(C(C)=O)ccc3[nH]2)c(OC)c1OC | > 100 | > 100 | > 100 | > 100 |  | > 100 | > 100 |  | > 100 | > 100 | > 100 | > 100 | > 100 | > 100 | > 100 |  |  | > 100
17 | COc1ccc(-c2nc3cc(/C(C)=N/NC(N)=S)ccc3n2C2CCCCC2)c(OC)c1 | > 20 | 4 | > 20 | > 20 |  | ≥ 17 | 17 |  | > 100 | 17 | > 20 | > 20 | > 17 | > 17 | 20 |  |  | > 20
18 | C/C(=N\NC(N)=S)c1ccc2c(c1)nc(-c1ccc(Cl)cc1)n2C1CCCCC1 | > 100 | > 100 | > 100 | > 100 |  | ≥ 17 | 17 |  | > 100 | > 100 | > 100 | > 100 | > 100 | > 100 | > 100 |  |  | > 100
